# The source made the active and inactive calls. No cut-off for these calls is given here.
# Assays:
# Escherichia coli [1] = assay: Distribution of Escherichia coli AB1157 IL05 new born cells containing eight ori foci at 8 ug/ml after 14 hrs incubation; type: functional
# Summary of the method: (§1)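 IL05(pWX6) (LacI-CFP/TetR-YFP marking ori and ter arrays) grown at 37°C in M9-sodium acetate with required amino acids, 100 μg/ml ampicillin, 0.5 mM IPTG, 40 ng/ml anhydrotetracycline. AMK added at OD600 0.05. After 14 h, cells placed on 1% agarose-PBS pads, imaged (×100, phase plus fluorescence). 200 cells per culture classified by ori/ter foci number; three independent experiments.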
# Escherichia coli [2] = assay: Distribution of Escherichia coli AB1157 IL05 new born cells containing duplicated sister ori foci at 8 ug/ml after 14 hrs incubation; type: functional; summary of the method: as §1
# Escherichia coli [3] = assay: Distribution of Escherichia coli AB1157 IL05 new born cells containing four ori foci at 16 ug/ml after 14 hrs incubation; type: functional; summary of the method: as §1
# Escherichia coli [4] = assay: Sublethal concentration measured by presence of granular bodies in Escherichia coli AB1157 IL05 cells at 4 ug/ml after 14 hrs incubation; type: functional, organism-based
# Summary of the method: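 IL05(pWX6) grown 14 h at 37°C in acetate minimal medium with AMK added at OD600 0.05. Cells then examined by phase-contrast microscopy in 27% gelatin-containing minimal medium, scoring polar granular bodies and nucleoids.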
# Escherichia coli [5] = assay: Distribution of Escherichia coli AB1157 IL05 new born cells containing duplicated ori and ter foci at 4 ug/ml after 14 hrs incubation; type: functional; summary of the method: as §1
# Escherichia coli [6] = assay: Distribution of Escherichia coli AB1157 IL05 new born cells containing four ori foci at 32 ug/ml after 14 hrs incubation; type: functional; summary of the method: as §1
# Escherichia coli [7] = assay: Distribution of Escherichia coli AB1157 IL05 new born cells containing duplicated sister ori foci at 4 ug/ml after 14 hrs incubation; type: functional; summary of the method: as §1
# Escherichia coli [8] = assay: Distribution of Escherichia coli AB1157 IL05 new born cells containing four ori foci at 8 ug/ml after 14 hrs incubation; type: functional; summary of the method: as §1
# Escherichia coli [9] = assay: Loss of cell viability in Escherichia coli AB1157 IL05 above 16 ug/ml after 8 hrs incubation; type: functional, organism-based
# Escherichia coli [10] = assay: Distribution of Escherichia coli AB1157 IL05 new born cells containing one ori and one ter foci at 16 ug/ml after 14 hrs incubation; type: functional; summary of the method: as §1
# Escherichia coli [11] = assay: Distribution of Escherichia coli AB1157 IL05 new born cells containing one ori and one ter foci at 4 ug/ml after 14 hrs incubation; type: functional; summary of the method: as §1
# Escherichia coli [12] = assay: Distribution of Escherichia coli AB1157 IL05 new born cells containing duplicated ori and ter foci at 16 ug/ml after 14 hrs incubation; type: functional; summary of the method: as §1
# Escherichia coli [13] = assay: Distribution of Escherichia coli AB1157 IL05 new born cells containing eight ori foci at 4 ug/ml after 14 hrs incubation; type: functional; summary of the method: as §1
# Escherichia coli [14] = assay: Distribution of Escherichia coli AB1157 IL05 new born cells containing duplicated ori and ter foci at 8 ug/ml after 14 hrs incubation; type: functional; summary of the method: as §1
# Escherichia coli [15] = assay: Distribution of Escherichia coli AB1157 IL05 new born cells containing duplicated sister ori foci at 32 ug/ml after 14 hrs incubation; type: functional; summary of the method: as §1
# Escherichia coli [16] = assay: Distribution of Escherichia coli AB1157 IL05 new born cells containing eight ori foci at 16 ug/ml after 14 hrs incubation; type: functional; summary of the method: as §1
# Escherichia coli [17] = assay: Distribution of Escherichia coli AB1157 IL05 new born cells containing duplicated ori and ter foci at 32 ug/ml after 14 hrs incubation; type: functional; summary of the method: as §1
# Escherichia coli [18] = assay: Assembly of Z-ring in Escherichia coli AB1157 IL06(pCP12) cells at 4 ug/ml
# Escherichia coli [19] = assay: Distribution of Escherichia coli AB1157 IL05 new born cells containing one ori and one ter foci at 8 ug/ml after 14 hrs incubation; type: functional; summary of the method: as §1
# Escherichia coli [20] = assay: Distribution of Escherichia coli AB1157 IL05 new born cells containing one ori and one ter foci at 32 ug/ml after 14 hrs incubation; type: functional; summary of the method: as §1
# Escherichia coli [21] = assay: Distribution of Escherichia coli AB1157 IL05 new born cells containing four ori foci at 4 ug/ml after 14 hrs incubation; type: functional; summary of the method: as §1
# Escherichia coli [22] = assay: Distribution of Escherichia coli AB1157 IL05 new born cells containing eight ori foci at 32 ug/ml after 14 hrs incubation; type: functional; summary of the method: as §1
# Escherichia coli [23] = assay: Distribution of Escherichia coli AB1157 IL05 new born cells containing duplicated sister ori foci at 16 ug/ml after 14 hrs incubation; type: functional; summary of the method: as §1
structure (smiles),measurement,setting,value
NCC[C@H](O)C(=O)N[C@@H]1C[C@H](N)[C@@H](O[C@H]2O[C@H](CN)[C@@H](O)[C@H](O)[C@H]2O)[C@H](O)[C@H]1O[C@H]1O[C@H](CO)[C@@H](O)[C@H](N)[C@H]1O [AMIKACIN],Activity,Escherichia coli [1],5%
same,Activity,Escherichia coli [2],0%
same,Activity,Escherichia coli [3],46%
same,Activity,Escherichia coli [4],Active
same,Activity,Escherichia coli [5],48%
same,Activity,Escherichia coli [6],0%
same,Activity,Escherichia coli [7],0%
same,Activity,Escherichia coli [8],69%
same,Activity,Escherichia coli [9],inactive
same,Activity,Escherichia coli [10],6%
same,Activity,Escherichia coli [11],0%
same,Activity,Escherichia coli [12],34%
same,Activity,Escherichia coli [13],8%
same,Activity,Escherichia coli [14],36%
same,Activity,Escherichia coli [15],37%
same,Activity,Escherichia coli [16],11%
same,Activity,Escherichia coli [17],31%
same,Activity,Escherichia coli [18],35%
same,Activity,Escherichia coli [19],0%
same,Activity,Escherichia coli [20],32%
same,Activity,Escherichia coli [21],44%
same,Activity,Escherichia coli [22],0%
same,Activity,Escherichia coli [23],3%

# Source: ChEMBL document CHEMBL1142132, “Sublethal concentrations of the aminoglycoside amikacin interfere with cell division without affecting chromosome dynamics” (2007)
